# Screens: PubChem BioAssay, several laboratories
# Sampled rows, rich in hits. Any-hit rate of the full collection: about 3.8%.
# Measles CPE: protection of cells from measles virus | Measles virus-infected cells, CPE protection, absorbance | 140,000 tested, 1.5% active | protection (pct of control), % at 4 µM | AID 841; in the data active = protection mostly above about 24%, no sharp cut-off; inactive = mostly below about 26%
# RAM network inh: blocks the yeast RAM network. S. cerevisiae dse1pr::URA3 reporter, 5-FOA growth OD615, 2 d; analog-sensitive cbk1-as2 kinase mutant strain. inhibition, % at 50 µM. 190,000 tested, 1.8% active. AID 868;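 active = inhibition above a set limit, 3 SD over mean compound inhibition, cut at about 8.4% in these data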;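 note: inhibition rescues growth on 5-FOA so higher OD means more RAM inhibition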
# Yeast life ext: extends the lifespan of yeast; inhibition of the nicotinamide effect, % at 10 µM; 130,000 tested, 0.68% active; S. cerevisiae growth with nicotinamide, OD615; deaD strain in restrictive glucose medium;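 active = inhibition above a set limit, placed 3 SD over the median of all compounds, cut at about 26% in these data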
#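 Assay system: DeaD-strain S. cerevisiae. Medium: CSMM-D glucose medium, restrictive. Reagent: nicotinamide, 1.5 mM, co-present with compound. Compound: 10 µM single point, 0.25% DMSO. Schedule: culture preincubation 4 h, compound exposure 48 h, both 30 °C. Detection: absorbance at 615 nm.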
# BB579 growth dn: yeast BB579 growth reduction in restrictive medium; AID 804; inhibition, % at 10 µM; 140,000 tested, 0.51% active; S. cerevisiae BB579 growth, OD615, 48 h;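 active = inhibition above a set limit, 3 SD over the mean compound inhibition, cut at about 44% in these data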
#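 System: Saccharomyces cerevisiae DeaD strain BB579, replicative lifespan model yeast. Buffer or medium: restrictive glucose-based CSMM-D medium. Doses: one dose, 10 µM compound with 0.25% DMSO. Timing: 4 h preincubation and 48 h exposure at 30 °C. Detection: turbidity as optical density at 615 nm. Benchmarks: amphotericin B 10 µg/mL, positive.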
# RAM efflux-def: restores 5-FOA growth of efflux-deficient yeast; shares compounds with RAM network inh; max inhibition, %; S. cerevisiae efflux-deficient reporter strain, 5-FOA growth OD615, 2 days; 1,200 tested, under 10 active; call rule not given here
# Numbers stand for hits; - = inactive; . = no result given.
SMILES,Measles CPE,RAM network inh,Yeast life ext,BB579 growth dn,RAM efflux-def
COc1ccc(CNC(=O)c2ccccc2C(=O)O)cc1,-,-,-,-,.
CCCCCC(=O)NC(=S)Nc1ccc2oc(=O)ccc2c1,.,-,.,.,.
CN(c1cccc(NC(=O)CN(c2ccc(F)cc2)S(C)(=O)=O)c1)S(C)(=O)=O,.,13,.,.,-
O=[N+]([O-])/C=C\c1ccc(N2CCCC2)c(F)c1,.,-,.,.,.
COc1cc(NS(=O)(=O)c2ccc(Nc3nc(-c4ccccc4)cs3)cc2)nc(OC)n1,-,11,-,-,-
Cc1ccccc1OCC(=O)OCC(=O)c1ccc(-c2ccccc2)cc1,-,14,-,-,-
CC(C)c1ccc(O)c(NC(=S)NC(=O)CCc2ccccc2)c1,.,-,.,.,.
O=[N+]([O-])c1ccc(Cl)cc1Sc1nc2ccccc2o1,-,-,.,-,.
Cc1cccc(NC(=O)CCC(=O)OCC(=O)c2ccc(Oc3ccc([N+](=O)[O-])cc3)cc2)c1,-,20.8,-,-,-
CCN(CC)C(=O)CSc1nc2cc3c(cc2c(=O)n1CCCCCC(=O)NCc1ccc(OC)cc1)OCO3,.,14,.,.,-
O=C(COC(=O)c1ccccc1Nc1ccc(SC(F)F)cc1)NC1CC1,-,12.5,-,-,-
Cc1ccc(S(=O)(=O)N2CCOCC2)cc1NC(=O)CSc1nnnn1C,.,-,.,.,.
O=C(CSc1nc2c(cnn2-c2ccccc2)c(=O)[nH]1)N1N=C(c2cccs2)CC1c1ccc(F)cc1 (stereo not drawn),-,12.5,-,-,-
Nc1nn2c(-c3ccccc3)cc(=O)[nH]c2c1N=Nc1ccc(Br)cc1,.,14,.,.,-
Cc1sc(N/N=C/c2ccco2)nc1-c1ccccc1,-,-,-,-,.
CC(C)CC(NC(N)=O)C(=O)Nc1ccc(Oc2ccccc2)cc1 (stereo not drawn),.,-,.,.,.
CCc1sc(C(=O)Nc2cc(Cl)ccc2N2CCCCC2)cc1C,-,13.9,-,-,-
CCN1C(=O)C(CC(=O)NCc2ccc(Cl)cc2)N(CC)C1=O (stereo not drawn),-,-,-,-,.
Cc1ccccc1OCC(=O)NNC(=O)CSc1nc(N)cc(N)n1,.,-,.,.,.
C/C(=N\O)C(C)Oc1ccc(Cl)cc1 (stereo not drawn),.,-,.,.,.
O=C(CCS(=O)(=O)c1ccccc1)Nc1ccccc1F,.,-,.,.,.
S=C(c1ccc(-c2cc(Cl)ccc2Cl)o1)N1CCCCC1,-,12,-,-,-
O=C(/C=C/c1ccc(Cl)cc1Cl)NCCSCc1ccccc1,-,16,-,-,-
CCCCC(=O)Nc1cccc(NC(=S)NC(=O)Cc2ccccc2)c1,-,-,-,-,.
CCCOc1cccc(C(=O)NC(=S)Nc2cccc(C(F)(F)F)c2)c1,-,12.1,-,-,-
SMILES,Measles CPE,RAM network inh,Yeast life ext,BB579 growth dn,RAM efflux-def
CC(C)(C)c1ccc(OCCC(=O)Nc2cccc(S(=O)(=O)N3CCCCC3)c2)cc1,-,-,-,-,.
NC(=O)CSc1nnc(-c2ccccc2Br)n1-c1cccc(C(F)(F)F)c1,-,-,-,-,.
CN(CCOc1ccccc1)S(=O)(=O)c1ccc2oc3ccccc3c2c1,-,15,-,-,-
COC(=O)CCCC(=O)N1CCCC(C(=O)c2ccc(OC)cc2C)C1 (stereo not drawn),.,-,.,.,.
O=C(Nc1ccc(F)cc1)c1sccc1SCc1cccc(C(F)(F)F)c1,-,14,-,-,-
COc1cc(/C=C2/C(=O)NN(c3cccc(C)c3)C2=O)cc([N+](=O)[O-])c1O,.,-,.,.,.
Cc1oc(-c2cccs2)nc1CN1CCN(Cc2ccc(F)c(F)c2)C(CCO)C1 (stereo not drawn),.,-,.,.,.
CNc1ccccc1C(=O)OCC(=O)c1ccccc1,-,-,-,-,.
O=C(/C=C/c1ccc(S(=O)(=O)N2CCOCC2)cc1)NCCCn1ccnc1,.,-,.,.,.
Cn1nc(C(F)(F)F)c(/C=N/OC(=O)c2ccccc2)c1SCc1ccccc1Cl,-,12,-,-,-
CCCCCOc1ccc(NC(=O)c2cc(SC)ccc2Cl)cc1,-,13.1,-,-,-
c1ccc(CSc2ccc(-c3cccs3)nn2)nc1,.,-,.,.,.
COc1ccc(N(CC(=O)NCc2ccc(C)cc2)S(=O)(=O)c2c(C)nn(C)c2C)cc1,-,15,-,-,-
CC(C)[C@H](NC(N)=O)C(=O)Nc1ccc(F)c(Cl)c1,.,-,.,.,.
COc1ccccc1NC(=O)C(Sc1ccccc1)c1ccccc1 (stereo not drawn),-,11.5,-,-,-
O=C(CCCSc1nnc(SCCCC(=O)c2ccc(F)cc2)s1)c1ccc(F)cc1,-,14,-,-,-
Cc1ccc(NC(=O)c2ccc(F)cc2)cc1S(=O)(=O)N1CCCCCC1,.,11.9,.,.,-
Cc1ccc(NC(=O)CN2C(=O)N/C(=C/c3ccc(C)o3)C2=O)cc1,-,-,-,-,.
CCCCOc1ccc(C(=O)N/C(=C\c2cccc([N+](=O)[O-])c2)C(=O)OCc2ccco2)cc1,-,11.4,-,-,-
Cc1ccccc1NS(=O)(=O)c1cc(C(=O)NCCSC2CCCCC2)ccc1C,-,13,-,-,-
CCCCc1ccc(/C=C2\C(=O)c3ccccc3C(O)=C2C(=O)OCC)cc1,-,13.6,-,-,-
Fc1ccc2nc(Nc3nc4cc5c(cc4s3)OCCO5)sc2c1,-,-,-,-,.
CCOC(=O)C1CCCN(C(=O)c2cc3ccccc3oc2=O)C1 (stereo not drawn),.,-,.,.,.
CCCCN(C(=O)c1cccc2c(=O)c(C)c(-c3ccccc3)oc12)c1ccccc1,-,16,29,-,-
CC1=CC(=C(C#N)c2nc3ccccc3s2)C=C(C)N1CC1CCCO1 (stereo not drawn),.,-,.,.,.
SMILES,Measles CPE,RAM network inh,Yeast life ext,BB579 growth dn,RAM efflux-def
CCn1cc(C(=O)OCC(=O)c2ccccc2)c(=O)c2ccc(C)nc21,.,17.5,.,.,-
O=C(COC(=O)c1ccccc1-c1nc2ccccc2s1)Nc1ccccc1C(F)(F)F,-,14.8,-,-,-
CC1(C)CC(=O)C2=C(C1)Nc1ncnn1C2c1cccs1 (stereo not drawn),.,-,.,.,.
CCOc1ccc(S(=O)(=O)N(C)c2ccc(OCC(=O)OCc3c(C)noc3C)cc2)cc1,-,12.3,-,-,-
CCOC(=O)CSc1nc2ccccc2c(=O)n1C1CCCC1,-,13.4,-,-,-
COC(=O)CCSCC(=O)N1N=C(c2ccc(Br)cc2)CC1c1cccc(OC)c1OC (stereo not drawn),.,13,.,.,-
O=C(COC(=O)c1ccccc1C(=O)c1ccccc1)Nc1ccc(SC(F)F)cc1,-,13.2,-,-,-
CCOC(=O)c1c(C)oc2c1c1c(c3ccccc32)OCN(Cc2cccnc2)C1,-,-,-,-,.
CCN(CC)S(=O)(=O)c1cc(NS(=O)(=O)c2c(Cl)cccc2Cl)ccc1C,-,14.5,27.7,-,-
COCCNC(=S)N(CCc1c(C)[nH]c2ccc(F)cc12)Cc1cccs1,.,12,.,.,-
CCOC(=O)/C(=N/Nc1ccccc1)c1csc(Nc2ccccc2)n1,-,16,-,-,-
O=C(Nc1ccccc1-c1nnc(SCc2ccccc2Cl)o1)c1ccccc1,-,12,-,-,-
